In ChEMBL document CHEMBL2331482, “Synthesis of some new 2-(3-pyridyl)-4,5-disubstituted thiazoles as potent antimicrobial agents” (2013):
Values after ≈ are worked out from the molar mass of the structure shown. Active and inactive are the calls of the source. No cut-off for these calls is given here.

Legend:
Assay type in all cases: functional
[1] = system: Staphylococcus epidermidis; experiment: Antibacterial activity against Staphylococcus epidermidis RCMB 010024 assessed as growth inhibition after 24 hrs by twofold serial dilution method; settings: RCMB 010024, 24 h
Method in brief: (§1)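 Broth microdilution in Müller–Hinton broth, 96-well plates. Only compounds giving disc-diffusion zones >10 mm were tested. DMF stocks (1000 µg/mL) were diluted twofold to a final 500–0.007 µg/mL, with about 10^6 CFU/mL bacteria. Sealed plates ran 24 h at 37 °C in a humid chamber. MIC was the lowest concentration with no visible turbidity. DMF and uninoculated-medium controls were included.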

Geotrichum candidum = experiment: Antifungal activity against Geotricum candidum RCMB 05096 assessed as growth inhibition after 48 hrs by twofold serial dilution method; settings: RCMB 05096, 48 h
Method in brief: (§2)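 Fungi were tested by microdilution in Sabouraud liquid medium. Only compounds with disc-diffusion zones >10 mm went on to this test. DMF stocks (1000 µg/mL) were serially diluted twofold to 500–0.007 µg/mL. Sealed plates were held 48 h at 25 °C in a humid chamber. MIC was the lowest concentration without visible turbidity. DMF and uninoculated-medium controls ran in parallel.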

Pseudomonas aeruginosa = experiment: Antibacterial activity against Pseudomonas aeruginosa RCMB 010043 assessed as growth inhibition after 24 hrs by twofold serial dilution method; method in brief: as §1
Talaromyces marneffei = experiment: Antifungal activity against Penicillium marneffei RCMB 01267 assessed as growth inhibition after 48 hrs by twofold serial dilution method; method in brief: as §2
Streptococcus pyogenes = experiment: Antibacterial activity against Streptococcus pyogenes RCMB 010015 assessed as growth inhibition after 24 hrs by twofold serial dilution method; method in brief: as §1
Neisseria gonorrhoeae = experiment: Antibacterial activity against Neisseria gonorrhoeae RCMB 010076 assessed as growth inhibition after 24 hrs by twofold serial dilution method; method in brief: as §1
Klebsiella pneumoniae = experiment: Antibacterial activity against Klebsiella pneumoniae RCMB 010093 assessed as growth inhibition after 24 hrs by twofold serial dilution method; method in brief: as §1
Aspergillus fumigatus = experiment: Antifungal activity against Aspergillus fumigatus RCMB 02564 assessed as growth inhibition after 48 hrs by twofold serial dilution method; settings: RCMB 02564, 48 h; method in brief: as §2
Proteus vulgaris = experiment: Antibacterial activity against Proteus vulgaris RCMB 010085 assessed as growth inhibition after 24 hrs by twofold serial dilution method; method in brief: as §1
Aspergillus clavatus = experiment: Antifungal activity against Aspergillus clavatus RCMB 02593 assessed as growth inhibition after 48 hrs by twofold serial dilution method; settings: RCMB 02593, 48 h; method in brief: as §2
Bacillus subtilis = experiment: Antibacterial activity against Bacillus subtilis RCMB 010063 assessed as growth inhibition after 24 hrs by twofold serial dilution method; settings: RCMB 010063, 24 h; method in brief: as §1
Candida albicans = experiment: Antifungal activity against Candida albicans RCMB 05035 assessed as growth inhibition after 48 hrs by twofold serial dilution method; method in brief: as §2
Shigella flexneri = experiment: Antibacterial activity against Shigella flexneri RCMB 0100542 assessed as growth inhibition after 24 hrs by twofold serial dilution method; method in brief: as §1
Staphylococcus aureus = experiment: Antibacterial activity against Staphylococcus aureus RCMB 010027 assessed as growth inhibition after 24 hrs by twofold serial dilution method; settings: RCMB 010027, 24 h; method in brief: as §1
Enterococcus faecalis = experiment: Antibacterial activity against Enterococcus faecalis RCMB 010068 assessed as growth inhibition after 24 hrs by twofold serial dilution method; method in brief: as §1
[2] = system: Staphylococcus epidermidis; experiment: Ratio of ampicillin MIC to compound MIC for Staphylococcus epidermidis RCMB 010024

Row | Molecule | MIC [1] [µg/mL] | MIC (Geotrichum candidum) [µg/mL] | MIC (Pseudomonas aeruginosa) | MIC (Streptococcus pyogenes) | MIC (Neisseria gonorrhoeae) | MIC (Klebsiella pneumoniae) | MIC (Aspergillus fumigatus) [µg/mL] | MIC (Proteus vulgaris) | MIC (Aspergillus clavatus) [µg/mL] | MIC (Bacillus subtilis) [µg/mL] | MIC (Shigella flexneri) | MIC (Staphylococcus aureus) [µg/mL] | MIC (Talaromyces marneffei; RCMB 01267, 48 h) [µg/mL] | MIC (Enterococcus faecalis; RCMB 010068, 24 h) [µg/mL] | MIC (Candida albicans; RCMB 05035, 48 h) [µg/mL] | MIC (Streptococcus pyogenes; RCMB 010015, 24 h) [µg/mL] | MIC (Neisseria gonorrhoeae; RCMB 010076, 24 h) [µg/mL] | MIC (Klebsiella pneumoniae; RCMB 010093, 24 h) [µg/mL] | MIC (Proteus vulgaris; RCMB 010085, 24 h) [µg/mL] | MIC (Shigella flexneri; RCMB 0100542, 24 h) [µg/mL] | also measured
1 | CC(=O)Nc1ccc(-c2csc(-c3cccnc3)n2)cc1 | 1.95 (≈ 6.6 µM) | 7.81 (≈ 26.4 µM) | inactive | inactive | inactive | inactive | 7.81 (≈ 26.4 µM) | inactive | 15.6 (≈ 52.9 µM) | 0.97 (≈ 3.28 µM) | inactive | 3.9 (≈ 13.2 µM) |  |  |  |  |  |  |  |  | MIC (Talaromyces marneffei): inactive; MIC (Candida albicans): inactive; MIC (Enterococcus faecalis): inactive
2 | Cc1nc(-c2cccnc2)sc1C1=NNC(c2ccc(F)cc2F)C1 (stereo unspecified) | 125 (≈ 351 µM) | 125 (≈ 351 µM) | inactive | inactive | inactive | inactive | 125 (≈ 351 µM) | inactive | 125 (≈ 351 µM) | 62.5 (≈ 175 µM) | inactive | 125 (≈ 351 µM) | 250 (≈ 701 µM) | 125 (≈ 351 µM) |  |  |  |  |  |  | MIC (Candida albicans): inactive
3 | C[C@@H]1[C@H](O)[C@@H](C)/C=C/C=C/C=C/C=C/C=C/C=C/C=C/[C@H](O[C@@H]2O[C@H](C)[C@@H](O)[C@H](N)[C@@H]2O)C[C@@H]2O[C@](O)(C[C@@H](O)C[C@@H](O)[C@H](O)CC[C@@H](O)C[C@@H](O)CC(=O)O[C@H]1C)C[C@H](O)[C@H]2C(=O)O [AMPHOTERICIN B] |  | 0.48 (≈ 0.519 µM) |  |  |  |  | 0.97 (≈ 1.05 µM) |  | 1.95 (≈ 2.11 µM) |  |  |  | 1.95 (≈ 2.11 µM) |  | 0.24 (≈ 0.26 µM) |  |  |  |  |  | 
4 | CC1(C)S[C@@H]2[C@H](NC(=O)[C@H](N)c3ccccc3)C(=O)N2[C@H]1C(=O)O [AMPICILLIN] | 0.48 (≈ 1.37 µM) |  |  |  |  |  |  |  |  | 0.007 (≈ 0.02 µM) |  | 0.06 (≈ 0.172 µM) |  | 1.95 (≈ 5.58 µM) |  | 0.24 (≈ 0.687 µM) |  |  |  |  | 
5 | O=c1oc2ccccc2cc1-c1csc(-c2cccnc2)n1 | 3.9 (≈ 12.7 µM) | 15.6 (≈ 51 µM) |  |  |  |  | 15.6 (≈ 51 µM) |  | 15.6 (≈ 51 µM) | 3.9 (≈ 12.7 µM) |  | 7.81 (≈ 25.5 µM) | 31.2 (≈ 102 µM) | 62.5 (≈ 204 µM) | 125 (≈ 408 µM) | 7.81 (≈ 25.5 µM) | 62.5 (≈ 204 µM) | 7.81 (≈ 25.5 µM) | 15.6 (≈ 51 µM) | 1.95 (≈ 6.37 µM) | MIC (Pseudomonas aeruginosa; RCMB 010043, 24 h): 62.5 µg/mL (≈ 204 µM)
6 | Cc1nc(-c2cccnc2)sc1C(=O)/C=C/c1ccc(F)cc1F | 31.2 (≈ 91.3 µM) | 62.5 (≈ 183 µM) | inactive | inactive | inactive |  | 62.5 (≈ 183 µM) |  | 125 (≈ 365 µM) | 15.6 (≈ 45.7 µM) | inactive | 31.2 (≈ 91.3 µM) | 62.5 (≈ 183 µM) | 250 (≈ 730 µM) | 500 (≈ 1460 µM) |  |  | 31.2 (≈ 91.3 µM) | 62.5 (≈ 183 µM) |  | 
7 | Cc1nc(-c2cccnc2)sc1C(=O)/C=C/c1ccc(Cl)cc1 | 31.2 (≈ 91.7 µM) | 31.2 (≈ 91.7 µM) | inactive | inactive | inactive |  | 62.5 (≈ 183 µM) |  | 125 (≈ 367 µM) | 31.2 (≈ 91.7 µM) | inactive | 62.5 (≈ 183 µM) | 62.5 (≈ 183 µM) |  | 250 (≈ 733 µM) |  |  | 31.2 (≈ 91.7 µM) | 62.5 (≈ 183 µM) |  | MIC (Enterococcus faecalis): inactive
8 | Cc1nc(-c2cccnc2)sc1C1=NNC(c2ccc(Cl)cc2)C1 (stereo unspecified) | 62.5 (≈ 176 µM) | 125 (≈ 352 µM) | inactive | inactive | inactive | inactive | 125 (≈ 352 µM) | inactive | 125 (≈ 352 µM) | 62.5 (≈ 176 µM) | inactive | 125 (≈ 352 µM) | 250 (≈ 704 µM) | 125 (≈ 352 µM) |  |  |  |  |  |  | MIC (Candida albicans): inactive
9 | COc1ccc(C2CC(c3sc(-c4cccnc4)nc3C)=NN2)cc1 (stereo unspecified) | 15.6 (≈ 44.6 µM) | 31.2 (≈ 89.2 µM) | inactive | inactive |  |  | 31.2 (≈ 89.2 µM) |  | 62.5 (≈ 178 µM) | 15.6 (≈ 44.6 µM) |  | 15.6 (≈ 44.6 µM) | 62.5 (≈ 178 µM) | 250 (≈ 713 µM) | 250 (≈ 713 µM) |  | 500 (≈ 1430 µM) | 62.5 (≈ 178 µM) | 31.2 (≈ 89.2 µM) | 62.5 (≈ 178 µM) | 
10 | CC(=O)c1sc(-c2cccnc2)nc1C | 0.24 (≈ 1.1 µM) | 0.48 (≈ 2.2 µM) |  |  |  |  | 1.95 (≈ 8.93 µM) |  | 3.9 (≈ 17.9 µM) | 0.06 (≈ 0.275 µM) |  | 0.24 (≈ 1.1 µM) | 3.9 (≈ 17.9 µM) | 7.81 (≈ 35.8 µM) | 7.81 (≈ 35.8 µM) | 3.9 (≈ 17.9 µM) | 15.6 (≈ 71.6 µM) | 0.48 (≈ 2.2 µM) | 3.9 (≈ 17.9 µM) | 3.9 (≈ 17.9 µM) | MIC (Pseudomonas aeruginosa; RCMB 010043, 24 h): 500 µg/mL (≈ 2290 µM); Ratio [2]: 2
11 | Cc1nc(-c2cccnc2)sc1C(=O)/C=C/c1ccccc1 | 31.2 (≈ 102 µM) | 62.5 (≈ 204 µM) | inactive | inactive | inactive |  | 125 (≈ 408 µM) |  | 125 (≈ 408 µM) | 31.2 (≈ 102 µM) |  | 62.5 (≈ 204 µM) | 125 (≈ 408 µM) | 500 (≈ 1630 µM) | 500 (≈ 1630 µM) |  |  | 62.5 (≈ 204 µM) | 62.5 (≈ 204 µM) | 125 (≈ 408 µM) | 
12 | GENTAMICIN |  |  | 31.2 µg/mL |  | 7.81 µg/mL | 0.24 µg/mL |  | 1.95 µg/mL |  |  | 0.48 µg/mL |  |  |  |  |  |  |  |  |  | 
13 | Cc1nc(-c2cccnc2)sc1C1=NNC(c2ccccc2)C1 (stereo unspecified) | 62.5 (≈ 195 µM) | 62.5 (≈ 195 µM) | inactive | inactive | inactive | inactive | 125 (≈ 390 µM) | inactive | 62.5 (≈ 195 µM) | 62.5 (≈ 195 µM) | inactive | 125 (≈ 390 µM) | 250 (≈ 780 µM) | 125 (≈ 390 µM) |  |  |  |  |  |  | MIC (Candida albicans): inactive
14 | Cc1nc(-c2cccnc2)sc1C(=O)/C=C/c1ccccc1[N+](=O)[O-] | 0.97 (≈ 2.76 µM) | 7.81 (≈ 22.2 µM) |  |  |  |  | 7.81 (≈ 22.2 µM) |  | 31.2 (≈ 88.9 µM) | 0.97 (≈ 2.76 µM) |  | 3.9 (≈ 11.1 µM) | 15.8 (≈ 45.1 µM) | 62.5 (≈ 178 µM) | 31.2 (≈ 88.9 µM) | 62.5 (≈ 178 µM) | 125 (≈ 356 µM) | 0.97 (≈ 2.76 µM) | 7.81 (≈ 22.2 µM) | 7.81 (≈ 22.2 µM) | MIC (Pseudomonas aeruginosa; RCMB 010043, 24 h): 125 µg/mL (≈ 356 µM)
15 | Cc1csc(-c2cccnc2)n1 | 0.97 (≈ 5.5 µM) | 1.95 (≈ 11.1 µM) |  |  |  |  | 7.81 (≈ 44.3 µM) |  | 15.6 (≈ 88.7 µM) | 1.95 (≈ 11.1 µM) |  | 0.97 (≈ 5.5 µM) | 3.9 (≈ 22.1 µM) | 31.2 (≈ 177 µM) | 31.2 (≈ 177 µM) | 15.6 (≈ 88.7 µM) | 62.5 (≈ 355 µM) | 1.95 (≈ 11.1 µM) | 3.9 (≈ 22.1 µM) | 3.9 (≈ 22.1 µM) | MIC (Pseudomonas aeruginosa; RCMB 010043, 24 h): 125 µg/mL (≈ 709 µM)
16 | COc1ccc(/C=C/C(=O)c2sc(-c3cccnc3)nc2C)cc1 | 3.9 (≈ 11.6 µM) | 7.81 (≈ 23.2 µM) |  |  |  |  | 15.6 (≈ 46.5 µM) |  | 31.2 (≈ 92.9 µM) | 1.95 (≈ 5.8 µM) |  | 3.9 (≈ 11.6 µM) | 7.81 (≈ 23.2 µM) | 62.5 (≈ 186 µM) | 62.5 (≈ 186 µM) | 31.2 (≈ 92.9 µM) | 125 (≈ 372 µM) | 3.9 (≈ 11.6 µM) | 7.81 (≈ 23.2 µM) | 7.81 (≈ 23.2 µM) | MIC (Pseudomonas aeruginosa; RCMB 010043, 24 h): 250 µg/mL (≈ 743 µM)
